Published values from different studies.
Compare with care: the assays were run in different laboratories. Converted amounts (≈) assume the structure as drawn.
Organism: Klebsiella pneumoniae

C[C@@H](O)[C@H]1C(=O)N2C(C(=O)O)=C(SCCNC=N)C[C@H]12
MIC (microbial growth, broth dilution): 0.5 µg/mL (≈ 1.67 µM)

Cc1[nH]c(C(=O)Nc2ccc(C(=O)NCC(=O)O)cc2N2CC[C@@H](N)C2)c(Cl)c1Cl.Cl
MIC (microbial growth, broth dilution; ATCC700603): > 32 µg/mL

CN[C@H](CC(C)C)C(=O)N[C@H]1C(=O)N[C@@H](CC(N)=O)C(=O)N[C@H]2C(=O)N[C@H]3C(=O)N[C@H](C(=O)N[C@H](C(=O)O)c4cc(O)cc(O)c4-c4cc3ccc4O)[C@H](O)c3ccc(c(Cl)c3)Oc3cc2cc(c3O[C@@H]2O[C@H](CO)[C@@H](O)[C@H](O)[C@H]2O[C@H]2C[C@](C)(N)[C@H](O)[C@H](C)O2)Oc2ccc(cc2Cl)[C@H]1O
MBC (microbial killing; ATCC27736): 1000 µg/mL (≈ 690 µM)

C[C@@H](O)[C@H]1C(=O)N2C(C(=O)O)=C(SCCN=CN)C[C@H]12
MIC90 (microbial growth, broth dilution; clinical isolate): 256 µg/mL (≈ 855 µM)

C[C@H]1COc2c(N3CCN(C)CC3)c(F)cc3c(=O)c(C(=O)O)cn1c23
MIC (microbial growth, broth dilution): > 16 µg/mL

COc1cc(C=Nc2ccc(C)cc2Cl)ccc1O
inhibition zone (microbial growth, disc diffusion; 2000 µg/mL, 24 h): 15 mm

CC(C)(C)OC(=O)N[C@H]1CCN(c2cc(C(=O)NCC(=O)O)ccc2NC(=O)c2cc(Br)c(Br)[nH]2)C1
MIC (microbial growth, broth dilution; ATCC700603): > 32 µg/mL

C[C@@H](O)[C@H]1C(=O)N2C(C(=O)O)=C(SCCN=CN)C[C@H]12
inhibition zone (microbial growth, disc diffusion; 2000 µg/mL, 24 h): 20.5 mm

Cl.N[C@H]1CCN(c2cc(C(=O)NCC(=O)O)ccc2NC(=O)c2cc(Br)c(Br)[nH]2)C1
MIC (microbial growth, broth dilution; ATCC700603): > 32 µg/mL

COc1cc(C=Nc2ccc([N+](=O)[O-])cc2)ccc1O
inhibition zone (microbial growth, disc diffusion; 2000 µg/mL, 24 h): 14.4 mm

Cc1[nH]c(C(=O)Nc2ccc(C(=O)NCc3n[nH]c(=O)o3)cc2N2CCN(C(=O)OC(C)(C)C)CC2)c(Cl)c1Cl
MIC (microbial growth, broth dilution; ATCC700603): > 32 µg/mL

CC(C)(O/N=C(\C(=O)N[C@@H]1C(=O)N2C(C(=O)[O-])=C(C[n+]3ccccc3)CS[C@H]12)c1csc(N)n1)C(=O)O
MIC (microbial growth, broth dilution; ATCC13883; 20 h): < 0.5 µg/mL

CC(C)(O/N=C(\C(=O)N[C@@H]1C(=O)N2C(C(=O)[O-])=C(C[n+]3ccccc3)CS[C@H]12)c1csc(N)n1)C(=O)O
inhibition zone (microbial growth, disc diffusion; 2000 µg/mL, 24 h): 12 mm
